The source of these data is the array DNA melting data of Ke et al. (doi:10.1101/2024.01.08.574731).

Series [1] can be described thus: melting temperature; fluorescence melt of hairpins on a sequencing array, two-state fit, raised by 9.35 °C to match UV melts. Conditions: sodium 0.088 M. In a few lines: (§1)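 Melting temperature and folding enthalpy were obtained by bootstrapped two-state fitting. Fits used Cy3 fluorescence of library hairpins with annealed Cy3 and quencher oligos on a sequenced MiSeq flow cell, imaged in 50 mM Na-HEPES pH 8.0, 25 mM NaCl in 2.5 °C steps up to 60 °C and normalised to pre-quench Cy3 and control constructs. Four replicates were combined by inverse-variance weighting, and fitted temperatures were raised by 9.35 °C to match UV melts.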

The nature of series [2]: folding enthalpy; higher = less favourable; fluorescence melt of hairpins on a sequencing array, two-state fit. The conditions noted are these: sodium 0.088 M. In a few lines:
as §1

With GCCTTGCGAAAGCATCGC ((..(((....)))..)), the Tm in series [1] stood at 51 °C. Also, the folding enthalpy in series [2] is -12.4 kcal/mol.
On to GCCTTGCGAAAGCATTGC ((..(((....)))..)), for which the Tm in series [1] was found to be 48.2 °C. Besides, the folding enthalpy in series [2] is -11.4 kcal/mol.
Taken in the same sequence, the figures for GCCTTGCGAAAGCCAAGC ((.(.((....)).).)) were 39 °C and -8.85 kcal/mol.
Taken in the same sequence, the figures for GCCTTGCGAAAGCCGGGC (((..((....))..))) were 55.1 °C and -19.9 kcal/mol.
The like results for GCCTTGCGAAAGCGGGGC (((..((....))..))) were, in that order, 65.2 °C and -33.2 kcal/mol.
Take GCCTTTCGAAAGAAGGGC (((.(((....))).))): the Tm in series [1] stood at 53.6 °C. The folding enthalpy in series [2] is -47.5 kcal/mol.
Taken in the same sequence, the figures for GCGAAACCTCGC ((((....)))) were 49.5 °C and -19.9 kcal/mol.
The like results for GCGAAACGAAAGTTCCGC (((.(((....))).))) were, in that order, 52.5 °C and -38.2 kcal/mol.
Turning to GCGAAAGTCGC ((((...)))), the Tm in series [1] was determined as 43.8 °C. Further, in series [2], the folding enthalpy was -16.6 kcal/mol.
Taken in the same sequence, the figures for GCGAACCCGAAAGGGCGC (((..(((....)))))) were 55.5 °C and -21.4 kcal/mol.
Taken in the same sequence, the figures for GCGAACCGTCGC ((((....)))) were 47.7 °C and -18.7 kcal/mol.
Taken in the same sequence, the figures for GCGAACGAAAGTTAACGC ((((((....)))..))) were 44.6 °C and -20.6 kcal/mol.
For GCGAACGAAAGTTACGC ((((((....))).))), in series [1], the Tm worked out at 51.5 °C. In addition, the folding enthalpy in series [2] is -22.7 kcal/mol.
Taken in the same sequence, the figures for GCGAACGAAAGTTGGCGC ((((((....)))..))) were 53.9 °C and -32.8 kcal/mol.
Taken in the same sequence, the figures for GCGAACGAAAGTTGTCGC ((((((....)))..))) were 44.1 °C and -26.2 kcal/mol.
Taken in the same sequence, the figures for GCGAACGAAAGTTTCGC ((((((....))).))) were 60 °C and -36.7 kcal/mol.
Turning to GCGAACGAAAGTTTGCGC ((((((....)))..))), the Tm in series [1] came to 61.8 °C. Further, the folding enthalpy in series [2] was -41.9 kcal/mol.
On to GCGAACGGAAACGCTCAC (.((.((....)).)).), for which the Tm in series [1] turned out to be 34 °C. Moreover, the folding enthalpy in series [2] is -14.3 kcal/mol.
Turning to GCGAACTCGAAAGAGCGC (((..(((....)))))), the Tm in series [1] was 49.3 °C. The folding enthalpy in series [2] is -27.6 kcal/mol.
Taken in the same sequence, the figures for GCGAAGAATCGC ((((....)))) were 50.2 °C and -11.4 kcal/mol.
The like results for GCGAAGCGAAAGCCGCGC (((..((....))..))) were, in that order, 61.6 °C and -16.8 kcal/mol.
The like results for GCGAAGCGAAAGCGCCGC (((..((....))..))) were, in that order, 65.4 °C and -17.9 kcal/mol.
Take GCGAAGCGAAAGCTGGGC ((..(((....)))..)): the Tm in series [1] stood at 43.7 °C. Also, the folding enthalpy in series [2] is -9.44 kcal/mol.
The like results for GCGAAGCGAAAGCTTGGC ((.((((....)))).)) were, in that order, 52 °C and -18.1 kcal/mol.
On to GCGAAGGGAAACCTCCGC (((.(((....))).))), for which, in series [1], the Tm was found to be 46.6 °C. Further, the folding enthalpy in series [2] was -26.1 kcal/mol.
The like results for GCGAAGGGAAACCTTCAC (.(((((....))))).) were, in that order, 38.6 °C and -18.1 kcal/mol.
For GCGAAGTCTCGC ((((....)))), the Tm in series [1] amounted to 47.7 °C. Moreover, in series [2], the folding enthalpy was -14.2 kcal/mol.
Taken in the same sequence, the figures for GCGAAGTTTCGC ((((....)))) were 50.7 °C and -18.2 kcal/mol.
Taken in the same sequence, the figures for GCGAATACGAAAGTACGC (((..(((....)))))) were 44.9 °C and -25 kcal/mol.
The like results for GCGAATCGTCGC ((((....)))) were, in that order, 47.7 °C and -18 kcal/mol.
GCGAATGATCGC ((((....)))): the Tm in series [1] was found to be 42.3 °C. The folding enthalpy in series [2] was -17.7 kcal/mol.
With GCGAATGGAAACGTTCGC (((((.(....).))))), the Tm in series [1] is 56.7 °C. For the same sequence, in series [2], the folding enthalpy was -38.4 kcal/mol.
The like results for GCGAATGGTCGC ((((....)))) were, in that order, 47.8 °C and -10.4 kcal/mol.
Taken in the same sequence, the figures for GCGAATGTTCGC ((((....)))) were 50.3 °C and -25.7 kcal/mol.
Taken in the same sequence, the figures for GCGACAATCGC ((((...)))) were 41.3 °C and -13.9 kcal/mol.
Turning to GCGACACATCGC ((((....)))), the Tm in series [1] stood at 50.3 °C. Also, the folding enthalpy in series [2] is -24.2 kcal/mol.
For GCGACACCTCGC ((((....)))), the Tm in series [1] turned out to be 51.3 °C. Further, the folding enthalpy in series [2] is -29.5 kcal/mol.
